# Results from ChEMBL document CHEMBL1154555, “Antifungal and larvicidal compounds from the root bark of Cordia alliodora” (2000).
# Columns and labels:
# Aedes aegypti = assay: Larvicidal activity against Aedes aegypti assessed as drug level required to kill instar II larvae after 24 hrs; format: functional
# In short: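 Geometric dilutions were made from 5 mg/mL DMSO stocks and added to tubes holding about 20 instar II A. aegypti larvae in tap water, to a final volume of 10 mL. Tubes were kept in darkness at 26-28 °C for 24 h. Larval lethality was scored under lab light, in duplicate.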
# Cladosporium cucumerinum [1] = assay: Antimicrobial activity against Cladosporium cucumerinum after 24 hrs by agar dilution method; format: functional
# In short: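 Geometric dilutions were made in DMSO from 3 mg/mL DMSO stocks and added to Sabouraud agar in sealed 24-well plates, with final DMSO ≤2%. A distilled-water suspension of C. cucumerinum was spread over the agar and incubated 24 h at 30 °C. The read-out was MIC (µg/mL), the average of duplicates, with no-compound growth controls and a nystatin reference.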
# Candida albicans [2] = assay: Antimicrobial activity against sCandida albicans assessed as drug level causing growth inhibition on silica gel TLC plate after 24 hrs; format: functional
# In short: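 Agar overlay bioautography: 10 µL of geometric dilutions from 5 mg/mL stocks were spotted on Si gel 60 F254 glass TLC plates. Plates were developed in petroleum ether-EtOAc (1:1) and dried, then overlaid with about 1 mm of molten malt agar carrying about 107 yeast cells/mL. Plates were incubated overnight at 30 °C, moist, then sprayed with MTT (2.5 mg/mL). The read-out was the minimal amount (µg) giving clear spots on purple, with a nystatin reference.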
# Cladosporium cucumerinum [3] = assay: Antimicrobial activity against Cladosporium cucumerinum assessed as drug level causing growth inhibition on silica gel TLC plate after 2-3 days
# Candida albicans [4] = assay: Antimicrobial activity against Candida albicans after 24 hrs by agar dilution method; format: functional, organism-based
Compound,Activity (Aedes aegypti) [µg/mL],MIC (Cladosporium cucumerinum [1]) [µg/mL],Activity (Candida albicans [2]) [µg],Activity (Cladosporium cucumerinum [3]) [µg],MIC (Candida albicans [4]) [µg/mL]
C/C=C\c1cc(OC)c(OC)cc1OC [CIS-ASARONE],25,–,–,–,–
COC(=O)CCc1cc(OC)c(OC)cc1OC,12.5,15,>50,5,–
CC1=CC(=O)c2c(O)cccc2C1=O [PLUMBAGIN],3,–,–,–,–
NYSTATIN,–,1,0.1,–,1
CC(C)=CCCC(C)(O)/C=C\c1cc(O)ccc1O (stereo not drawn),>50,15,>50,5,–
